Reference: the RNAGym collection of RNA variant scans (doi:10.1126/science.aae0568)
Fewer inactive variants are shown than the library holds.

B1: tRNA (parent)
chain: GUUCCGUUGGCGUAAUGGUAACGCGUCUCCCUCCUAAGGAGAAGACUGCGGGUUCGAGUCCCGUACGGAACG

Variants of: B1
Assay: yeast fitness relative to wild type (ratio to wild type); higher = fitter; tRNA-Arg(CCU), competitive growth, 37 C, YPD
Procedure, shortened: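 Changes in genotype frequencies gave Darwinian fitness relative to wild type. Frequencies were read by 100-nucleotide paired-end sequencing of gene amplicons before and after pooled Saccharomyces cerevisiae strains, carrying tRNA-Arg(CCU) gene variants at the native locus, were competed in YPD at 37°C for 24 hours in six replicates. A genotype was kept only with ≥ 100 starting reads, and estimates < 0.5 were set to 0.5.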

Variant | yeast fitness
GUUCCGUUGGCGUAAUGGUAACGCGUCUCCCUCCUUAGGUGAACACUGCGGGUUCGAGUUCCGUACGGAACG | ≤ 0.5
GUUCCGUUGGCGUAAUGGUAACGCGUCUCCCUCCUUAGGAGAAGACUGCGGGUUCGAGUCCCGUACGGAACG | 0.714
GUUCCGUUGGCGUAAUGGUAACGCGUCUCCCUCCUGAGGAGAAGACUGCGGGUUCAAGUCCCGUACGGAACG | 1.01
GUUCCGUUGGCGUAAUGGUAACGCGUCUCCCUCCUGAGGAGAAGACUGCGGGUUCCAGUCCCGUACGGAACG | 0.686
GUUCCGUUGGCGUAAUGGUAACGCGUCUCCCUCCUGAGGAGAAGACUGCGGGUUCGAGUCCCGUACGCUACG | 0.547
GUUCCGUUGGCGUAAUGGUAACGCGUCUCCCUCCUGAGGAGAAGACUGCGGCUUCGAGUCCCGUACGGAACG | 0.674
GUUCCGUUGGCGUAAUGGUAACGCGUCUCCCUCCUGAGGAGAAGACUGCGGAUUCGAGUCCCGUACGGAACG | 0.744
GUUCCGUUGGCGUAAUGGUAACGCGUCUCCCUCCUUAGGAGCAGACUGCGGGUUCGAGUCCCGUACGGAACG | 0.595
GUUCCGUUGGCGUAAUGGUAACGCGUCUCCCUCCUGAGGAGAAAAUUGCGGGUUCGAGUCCCGUACGGAACG | 0.992
GUUCCGUUGGCGUAAUGGUAACGCGUCUCCCUCCUUAGGAGAAGGCUGCGGGUUCGAGUCCCGUAUGGAGCG | ≤ 0.5
GUUCCGUUGGCGUAAUGGUAACGCGUCUCCCUCCUUAGGAGAGGAAUCCGGGUUCGAGUCCCGUACGGACCG | ≤ 0.5
GUUCCGUUGGCGUAAUGGUAACGCGUCUCCCUCCUUAGGAGAAGACUGGGGGUUCGAGUCCCGUACGGAACG | 0.607
GUUCCGUUGGCGUAAUGGUAACGCGUCUCCCUCCUUCGGAGAAGACUGCGGGUUCGAGUCCCGUACGGAGCG | ≤ 0.5
GUUCCGUUGGCGUAAUGGUAACGCGUCUCCCUCCUGAGGAGAAGACUGCGGGUACGAGUCCUGUACGGAACG | ≤ 0.5
GUUCCGUUGGCGUAAUGGUAACGCGUCUCCCUCCUUAGGAGAAGCCUGUGGGUUCGAGUCCCGUACGGAACG | ≤ 0.5
GUUCCGUUGGCGUAAUGGUAACGCGUCUCCCUCCUUAGGAGAAGAGUGCGGGUCCGAGUCCAGUACGGCACG | ≤ 0.5
GUUCCGUUGGCGUAAUGGUAACGCGUCUCCCUCCUUAGGAGUAGACUGUGGGUUCGAGUCCCGUACGGAACG | 0.576
GUUCCGUUGGCGUAAUGGUAACGCGUCUCCCUCCUGAGGAGAAGACUAGGGGUUCGAGACCCGUACGGAACG | ≤ 0.5
GUUCCGUUGGCGUAAUGGUAACGCGUCUCCCUCCUUAGGCGAAGACUGCGGGUUCGAGUCCUGUCCGGAACG | ≤ 0.5
GUUCCGUUGGCGUAAUGGUAACGCGUCUCCCUCCUGAGGAGAAGACUGCGGGUUCGAGCCCCGUACGGUACG | 0.783
GUUCCGUUGGCGUAAUGGUAACGCGUCUCCCUCCUUGGGCGAAGACUGCGGGUUCGAGUCCCGUACGGAACG | ≤ 0.5
GUUCCGUUGGCGUAAUGGUAACGCGUCUCCCUCCUGAGGAGAAGACUGCGGAUUCGAGUCCGGUACGGAACG | ≤ 0.5
GUUCCGUUGGCGUAAUGGUAACGCGUCUCCCUCCUUUGGAGAAGACUGCGGGUUAGAGUCCCCUACGGAACG | ≤ 0.5
GUUCCGUUGGCGUAAUGGUAACGCGUCUCCCUCCUUAGGAGAAGACUGGGGCUUCGAGUCCCGUACGGAACG | ≤ 0.5
GUUCCGUUGGCGUAAUGGUAACGCGUCUCCCUCCUUAGGAGAAGACUGCGGGUUCGAGUCCCGUACGGGACG | 0.617

Variant | yeast fitness
GUUCCGUUGGCGUAAUGGUAACGCGUCUCCCUCCUUAGGAGAAGACUGCGGGUUCGAGUCCCGUACGGCACG | 0.629
GUUCCGUUGGCGUAAUGGUAACGCGUCUCCCUCCUUAGGAGUAGACUGUGGGUUCGAGUCCCGUACGGCACG | ≤ 0.5
GUUCCGUUGGCGUAAUGGUAACGCGUCUCCCUCCUGAGGAGAAGACUGCGGGUUCGAAUCCCGUACGGAACG | 0.898
GUUCCGUUGGCGUAAUGGUAACGCGUCUCCCUCCUGAGGAGAAGACUGCGGGUUCGACUCCCGUACGGAACG | 0.943
GUUCCGUUGGCGUAAUGGUAACGCGUCUCCCUCCUUAGGAGAAGACUGCGGGUUCGAGUCCCGUACGGACCG | 0.799
GUUCCGUUGGCGUAAUGGUAACGCGUCUCCCUCCUUAGGAGAAGACUGCGGGUUCGAGUCCCGUACGGAGCG | 0.607
GUUCCGUUGGCGUAAUGGUAACGCGUCUCCCUCCUUAGGAGAAGAUUGCGAGUUCGAGUCCCGCACGGAACG | 0.597
GUUCCGUUGGCGUAAUGGUAACGCGUCUCCCUCCUUAGGAGAAGAGUGCGGGUUCGAGUCCCGUACGGAACG | 0.655
GUUCCGUUGGCGUAAUGGUAACGCGUCUCCCUCCUUAGGAGAGGACUGCGGGUUCGAGUCCCGUACGGAACG | 0.745
GUUCCGUUGGCGUAAUGGUAACGCGUCUCCCUCCUUAGGAGACGACUGCGGGUUCGAGUCCCGUACGGAACG | 0.569
GUUCCGUUGGCGUAAUGGUAACGCGUCUCCCUCCUGAGGAGAAGACUGCCGGUUCGAGUCCCGUACGGAACG | 0.723
GUUCCGUUGGCGUAAUGGUAACGCGUCUCCCUCCUUAGGAGAAGCCUGCGGGUUCGAGUCCCGUACGGAACG | 0.6
GUUCCGUUGGCGUAAUGGUAACGCGUCUCCCUCCUUAGGAGAAGUCUGCGGGUUCGAGUCCCGUACGGAACG | 0.728
GUUCCGUUGGCGUAAUGGUAACGCGUCUCCCUCCUUAGGUGAAGACUGCGGGUUCGGGUCCCGUACGGAACG | ≤ 0.5
GUUCCGUUGGCGUAAUGGUAACGCGUCUCCCUCCUGAGGAGAAGACUGCCGGUUCGAGUCCCGCACGGAACG | 1.18
GUUCCGUUGGCGUAAUGGUAACGCGUCUCCCUCCUUAGGAGAAGCCUGGGGGUUCGAGUCCCGUACAGAACG | 0.548
GUUCCGUUGGCGUAAUGGUAACGCGUCUCCCUCCUGAGGAGAAGACUGCGGGAUCGAGUCCAGUACGGAACG | ≤ 0.5
GUUCCGUUGGCGUAAUGGUAACGCGUCUCCCUCCUUAGGAGAAGACUGCGGGUUCGGGUCCCCUACGGAACG | 0.563
GUUCCGUUGGCGUAAUGGUAACGCGUCUCCCUCCUUAGGAGAAGACUGAGGAUUCGAGUCCCGUACGGAACG | ≤ 0.5
GUUCCGUUGGCGUAAUGGUAACGCGUCUCCCUCCUGAGGAGAAGACUACGGGGUCGAGUCCCGUACGGAACG | ≤ 0.5
GUUCCGUUGGCGUAAUGGUAACGCGUCUCCCUCCUUUGGAGAAGUCUGCGGGUUCGAGUCCCGUGCGGAACG | ≤ 0.5
GUUCCGUUGGCGUAAUGGUAACGCGUCUCCCUCCUGAGGAGAAGACUGCGGGUUCGAGUCCCGAACGGAACG | 0.796
GUUCCGUUGGCGUAAUGGUAACGCGUCUCCCUCCUUGGGCGAAGACUGCGGGUUCGAGUCCCGUAUGGAACG | 0.636
GUUCCGUUGGCGUAAUGGUAACGCGUCUCCCUCCUGAGGAGAAGACUGCGGGUUCGAGACCCGUCCGGACCG | ≤ 0.5
GUUCCGUUGGCGUAAUGGUAACGCGUCUCCCUCCUUAGGAGAAGUCUGCGGGUUCGUGUCCCGUACGGAACG | ≤ 0.5

Variant | yeast fitness
GUUCCGUUGGCGUAAUGGUAACGCGUCUCCCUCCUUAGGAGAAGUCUGCGGCUUCGAGUCCCGUACGGAACG | ≤ 0.5
GUUCCGUUGGCGUAAUGGUAACGCGUCUCCCUCCUUAGGAGAAGAAUGCGGGUUCGAGUCCCGUAAGGAACG | ≤ 0.5
GUUCCGUUGGCGUAAUGGUAACGCGUCUCCCUCCUGAGGAGAAUACUGCGGGUUCGAGUCCCGUACGGAACG | 0.711
GUUCCGUUGGCGUAAUGGUAACGCGUCUCCCUCCUGAGGAGAACACUGCGGGUUCGAGUCCCGUACGGAACG | 0.981
GUUCCGUUGGCGUAAUGGUAACGCGUCUCCCUCCUGAGGAGAAGACUGCGGGUGCGAGUCCCGUACGGAACG | 0.66
GUUCCGUUGGCGUAAUGGUAACGCGUCUCCCUCCUGAGGAGAAGACUGCGGGUCCGAGUCCCGUACGGAACG | 0.906
GUUCCGUUGGCGUAAUGGUAACGCGUCUCCCUCCUUAGGUGAAGACUGCGGGUUCGAGUCCCGUCUGGAACG | ≤ 0.5
GUUCCGUUGGCGUAAUGGUAACGCGUCUCCCUCCUGAGGAGAAGACUGCGGGUUCGAGUCCCGUACUGAACG | 0.901
GUUCCGUUGGCGUAAUGGUAACGCGUCUCCCUCCUGAGGAGAAGACUGCGGGUUCGAGUCCCGUACAGAACG | 0.864
GUUCCGUUGGCGUAAUGGUAACGCGUCUCCCUCCUUAGGAGAAGACUGGGGGUUCGAGUCCCGUACGGUACG | ≤ 0.5
GUUCCGUUGGCGUAAUGGUAACGCGUCUCCCUCCUUAGGAGAAGAGUGCGGGUUCGAGUCCAGUACGGCACG | 0.562
GUUCCGUUGGCGUAAUGGUAACGCGUCUCCCUCCUUAGGAGAAGUUUGCGGGCUCGAGUCCCGUACGGAACG | ≤ 0.5
GUUCCGUUGGCGUAAUGGUAACGCGUCUCCCUCCUGAGGAGAAGACUGCGGGUUCGAGUCCCAUACGGAACG | 0.944
GUUCCGUUGGCGUAAUGGUAACGCGUCUCCCUCCUGAGGAGAAGACUGCGGGUUCGAGUCCCCUACGGAACG | 0.724
GUUCCGUUGGCGUAAUGGUAACGCGUCUCCCUCCUUAGGAGAAGUCUGCGGGUUCGAGUCCCGUAUGGAACG | 0.535
GUUCCGUUGGCGUAAUGGUAACGCGUCUCCCUCCUUAGGAGAAGACUGAGGGUUCGAGUCCCGUACGGUACG | 0.565
GUUCCGUUGGCGUAAUGGUAACGCGUCUCCCUCCUGAGGAGAAGACUAGGGGUUCGAGUCCCGUACGGAACG | 0.63
GUUCCGUUGGCGUAAUGGUAACGCGUCUCCCUCCUGAGGAGAAGACUGCGGGUUCGAGCCCCGUACGGAACG | 1.18
GUUCCGUUGGCGUAAUGGUAACGCGUCUCCCUCCUGAGGAGAAGACUGCGGGUUCGAGUCCCGAACCGAACG | ≤ 0.5
GUUCCGUUGGCGUAAUGGUAACGCGUCUCCCUCCUGAGGAGAAGACUCCGGGUUCGAGUCCCGUACGGAACG | 0.905
GUUCCGUUGGCGUAAUGGUAACGCGUCUCCCUCCUUAGGAGAAGGCUGAGGGUUCGAGUCCCGUAUGGAGCG | ≤ 0.5
GUUCCGUUGGCGUAAUGGUAACGCGUCUCCCUCCUGAGGAGAAGACAGCGGGUUCGAGUCCCGUACGGCACG | 0.68
GUUCCGUUGGCGUAAUGGUAACGCGUCUCCCUCCUUAGGCGAAGUCUGCGGGUUCGAGUCCGAUACGGAACG | ≤ 0.5
GUUCCGUUGGCGUAAUGGUAACGCGUCUCCCUCCUGAGGAGAAGACUGCGGGUUCGAGUCCCAUACGGUACG | 0.688
GUUCCGUUGGCGUAAUGGUAACGCGUCUCCCUCCUGAGGAGAAGACUGCGGGUUCGAGUCCCGUACGAAACG | 0.905
